From article PMC11310838 (RSC Advances, 2024)
Where two headings read alike, the source gives them in different places.

What was measured:
[1] = system: HEPG2 cell line; assay: Sulforhodamine B; assay type: cell-based, human; conditions: Homo sapiens, HepG2, 48 h; for IC50: read-out: IC50 (μM) ± SD HEPG2; for inhibition at 100 µM: read-out: Percentage of cell growth inhibition at [100 μM] HEPG2
Summary of the method: (§1)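 Carcinoma lines came from the National Cancer Institute, Cairo, and were grown as monolayers in DMEM with 10% FBS and 1% penicillin–streptomycin. Final DMSO was ≤0.1% (v/v). Cells were treated for 48 h either at a single 100 μM dose (% growth inhibition) or at 0, 6.25, 12.5, 25 and 50 μM. SRB staining was read at 570 nm as % viability. IC50 came from dose–response curve fitting.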

[2] = system: HDF cell line (Human Dermal Fibroblasts); assay: Sulforhodamine B; assay type: cell-based; conditions: Homo sapiens, HDF, 48 h, read-out: Percentage of cell growth inhibition at [100 μM] HDF
Summary of the method: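 Normal human dermal fibroblasts came from the National Cancer Institute, Cairo. Final DMSO was ≤0.1% (v/v). Cells were exposed to the test compound at a single 100 μM dose for 48 h. Growth inhibition was measured by the sulforhodamine-B method, with absorbance read at 570 nm and expressed as percentage of cell viability.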

[3] = system: cancer cell lines (HCT116, HEPG2, MCF7); assay: SRB single-dose screen, summary over cancer cell lines; assay type: cell-based; conditions: Homo sapiens, 48 h, read-out: percentage of cell growth inhibition on the cancer cell lines
Summary of the method: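 Human carcinoma lines grown as monolayers in DMEM with 10% FBS and 1% penicillin–streptomycin. Each test compound was applied once at 100 μM for 48 h, with final DMSO at most 0.1% (v/v) in control and treated wells. Growth was measured by sulforhodamine-B staining, with OD read at 570 nm. Percentage growth inhibition was calculated from viability relative to the untreated control.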

[4] = target: EGFR kinase (Homo sapiens, UniProt P00533); assay: EGFR kinase inhibitory assay; assay type: biochemical; conditions: for % of EGFR inhibition: concentration not given, average of three replicates
Chain of EGFR kinase (P00533 25-1210): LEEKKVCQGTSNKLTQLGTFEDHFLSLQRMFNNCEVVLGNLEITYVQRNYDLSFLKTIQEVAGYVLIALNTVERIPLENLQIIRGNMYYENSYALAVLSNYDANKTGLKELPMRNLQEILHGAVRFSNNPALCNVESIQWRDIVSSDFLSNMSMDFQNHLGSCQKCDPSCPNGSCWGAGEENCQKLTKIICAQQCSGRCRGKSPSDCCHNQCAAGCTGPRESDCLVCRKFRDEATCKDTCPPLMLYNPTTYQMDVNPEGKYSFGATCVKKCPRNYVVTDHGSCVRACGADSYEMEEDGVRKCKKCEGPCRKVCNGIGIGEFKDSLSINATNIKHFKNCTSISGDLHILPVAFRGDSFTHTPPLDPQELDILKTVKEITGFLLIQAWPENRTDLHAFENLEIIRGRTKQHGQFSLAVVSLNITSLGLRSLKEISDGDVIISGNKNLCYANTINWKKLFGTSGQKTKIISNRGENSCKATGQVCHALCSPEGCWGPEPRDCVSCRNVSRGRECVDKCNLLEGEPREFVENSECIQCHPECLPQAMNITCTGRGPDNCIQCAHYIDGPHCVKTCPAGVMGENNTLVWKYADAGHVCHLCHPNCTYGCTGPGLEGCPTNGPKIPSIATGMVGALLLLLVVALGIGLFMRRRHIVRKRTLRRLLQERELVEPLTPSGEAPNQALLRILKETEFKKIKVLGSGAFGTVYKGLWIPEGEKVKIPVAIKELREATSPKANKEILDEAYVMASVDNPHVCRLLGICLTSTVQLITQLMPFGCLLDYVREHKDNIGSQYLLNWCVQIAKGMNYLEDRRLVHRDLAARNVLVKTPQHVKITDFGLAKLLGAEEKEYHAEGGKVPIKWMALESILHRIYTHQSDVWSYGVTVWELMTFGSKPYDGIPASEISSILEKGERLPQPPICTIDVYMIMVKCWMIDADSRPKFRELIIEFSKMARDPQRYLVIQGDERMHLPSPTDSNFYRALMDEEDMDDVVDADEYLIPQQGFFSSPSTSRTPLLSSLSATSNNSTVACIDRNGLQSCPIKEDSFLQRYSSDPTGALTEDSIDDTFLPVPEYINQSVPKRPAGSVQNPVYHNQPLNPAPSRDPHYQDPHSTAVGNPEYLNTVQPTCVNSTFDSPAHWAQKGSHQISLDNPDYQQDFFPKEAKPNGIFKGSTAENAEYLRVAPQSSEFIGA

[5] = system: MCF7 cell line; assay: Sulforhodamine B; assay type: cell-based, human; conditions: Homo sapiens, MCF7, 48 h; for IC50: read-out: IC50 (μM) ± SD MCF7; for inhibition at 100 µM: read-out: Percentage of cell growth inhibition at [100 μM] MCF7
Summary of the method: as §1

[6] = system: HCT116 cell line; assay: Sulforhodamine B; assay type: cell-based, human; conditions: for inhibition at 100 µM: read-out: Percentage of cell growth inhibition at [100 μM] HCT116
Summary of the method: as §1

[7] = system: HCT-116 cells; assay: RT-PCR of apoptosis-related genes; assay type: cell-based, human; conditions: HCT-116, IC50 = 8.5 μM, 48 h, untreated control = 1
Summary of the method: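 HCT-116 cells were exposed to the test compound for 48 h, alongside untreated cells. Relative expression of apoptosis-related genes was measured by real-time PCR. Ct values were normalised to β-actin, and untreated control was set to fold change = 1. Data are the mean ± SD of 3 independent runs.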

[8] = system: HCT-116 cells; assay: Annexin V/PI staining flow cytometry; assay type: cell-based, human; conditions: HCT-116, treated at IC50 = 8.5 μM, 48 h
[9] = system: HCT-116 cells; assay: DNA content-flow cytometry cell cycle analysis; assay type: cell-based, human; conditions: HCT-116, treated at IC50 = 8.5 μM, 48 h; control 3.77%
[10] = Homo sapiens, HCT-116, 48 h, read-out: IC50 (μM) ± SD HCT116, 48 h treatment, SRB

Row | IC50 [1] | IC50 [4] | % of EGFR inhibition [4] | IC50 [5] | IC50 [6, 10] | Structure (SMILES) | inhibition at 100 µM [1] | inhibition at 100 µM [2] | inhibition at 100 µM [3] | inhibition at 100 µM [5] | inhibition at 100 µM ([6]; Homo sapiens, HCT-116, 48 h) | other results
1 | 26.5 ± 2.7 µM | 0.0546 ± 0.0009 µM | 74.8 ± 1.6% | 24.7 ± 3.6 µM | 11.5 ± 2.5 µM | Cc1ccc(N=Nc2sc(NN=Cc3ccc(OCC(=O)N4CCN(C(=O)COc5ccc(C=NNc6nc(C)c(N=Nc7ccc(C)cc7)s6)cc5)CC4)cc3)nc2C)cc1 [Compound 9b, 1,1′-(Piperazine-1,4-diyl)bis(2-(4-(((4-methyl-5-(4-tolylazo)thiazol-2-yl)hydrazono)methyl)-phenoxy)ethanone)] | 56.5 ± 4.93% | 27.6 ± 25.1% | > 80% | 89.5 ± 2.34% | 85.2 ± 2.11% | 
2 | 23.8 ± 4 µM | 0.0121 ± 4e-05 µM | 83.7 ± 1.4% | 13.7 ± 2.3 µM | 9.98 ± 2 µM | Cc1nc(NN=Cc2ccc(OCC(=O)N3CCN(C(=O)COc4ccc(C=NNc5nc(C)c(N=Nc6ccccc6)s5)cc4)CC3)cc2)sc1N=Nc1ccccc1 [Compound 9a, 1,1′-(Piperazine-1,4-diyl)bis(2-(4-(((4-methyl-5-(phenylazo)thiazol-2-yl)hydrazono)methyl)-phenoxy)ethanone)] | 74.7 ± 4.49% | 18.2 ± 11.5% | > 80% | 85.9 ± 5.94% | 81 ± 3.91% | 
3 | 41.3 ± 3.9 µM | 0.0035 ± 0.0001 µM | 89.7 ± 2.8% | 48.5 ± 4.8 µM | 20.7 ± 1.5 µM | NC(=S)NN=Cc1ccccc1OCC(=O)N1CCN(C(=O)COc2ccccc2C=NNC(N)=S)CC1 [Compound 7b, 1,1′-(Piperazine-1,4-diyl)bis(2-(2-(2-carbamothioylhydrazono)methylphenoxy)ethanone)] | 89.1 ± 2.22% | 66.5 ± 11.5% | > 80% | 88.9 ± 5.46% | 90.1 ± 3.41% | 

Row | Structure (SMILES) | IC50 [1] | IC50 [4] | % of EGFR inhibition [4] | IC50 [5] | IC50 [6, 10] | inhibition at 100 µM [1] | inhibition at 100 µM [2] | inhibition at 100 µM [3] | inhibition at 100 µM [5] | inhibition at 100 µM ([6]; Homo sapiens, HCT-116, 48 h) | other results
4 | Cc1nc(NN=Cc2ccccc2OCC(=O)N2CCN(C(=O)COc3ccccc3C=NNc3nc(C)c(N=Nc4ccc(Br)cc4)s3)CC2)sc1N=Nc1ccc(Br)cc1 [Compound 9i, 1,1′-(Piperazine-1,4-diyl)bis(2-(2-(((4-methyl-5-(4-bromophenylazo)thiazol-2-yl)hydrazono)-methyl)phenoxy)ethanone)] | 22 ± 2.9 µM | 0.0012 ± 5e-05 µM | 97.5 ± 2.1% | 13 ± 2.8 µM | 8.5 µM | 91 ± 3.56% | 71.6 ± 17.3% | > 80% | 89.9 ± 2.3% | 89.6 ± 5.3% | Bcl-2 expression fold change ([7]; downregulated): 0.76 fold change; P53 fold change ([7]; upregulated): 10.87 fold change; caspase-3 level fold change ([7]; upregulated): 9.87 fold change; caspase-8 level fold change ([7]; upregulated): 7.6 fold change; caspase-9 level fold change ([7]; upregulated): 11.6 fold change; IC50 ([6]; read-out: IC50 (μM) ± SD HCT116, 48 h treatment, SRB): 8.51 ± 2.5 µM; induction of apoptotic cell death vs untreated control [8]: 4.16 fold; induction of necrosis cell death vs untreated control [8]: 4.79 fold; early apoptosis ([8]; control 1.69%): 0.54%; late apoptosis ([8]; control 2.36%): 16.31%; total apoptosis ([8]; control 4.05%): 16.85%; cell population at the P2 phase [9]: 51.89%
